# Bioassay records from PubChem BioAssay.
# Sampled rows, rich in hits. Any-hit rate of the full collection: about 3.2%.
# PfHsp90 set2: reduces growth (ATP signal) of yeast expressing P. falciparum Hsp90. AID 504621. actives 0.32% (n = 310,000). inhibition, % at 9.4 µM. S. cerevisiae expressing PfHsp90, BacTiter-Glo ATP, 48 h; yeast lacking PDR1 and PDR3 efflux regulators;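 active means every replicate shows inhibition above about 80%, whatever the replicate mean, limit read from the data; inconclusive means mean inhibition reaches the set limit but some replicate falls short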;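 further: 0% = DMSO neutral controls and 100% = 20 µM radicicol positive controls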
# Cneo AK release: Cryptococcus neoformans lysis via adenylate kinase release; C. neoformans lysis, adenylate kinase release luminescence, 4 h; normalised: neutral wells 0, clomiphene wells 100; AID 651654; lysis activity, % at 15 µM; actives 0.2% (n = 360,000);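 active means mean lysis activity across replicates of at least 80%, whatever share of replicates individually reach that level; inactive means mean lysis activity below 80%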
#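 Material: C. neoformans cells; Schedule: 4 h static compound exposure, 37 °C, read 1 h post-reagent; Measured by: adenylate kinase release luminescence; Read-out: signal increase indicating cell lysis; Controls: Clomiphene as positive lysis control.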
# MLL AF4-AF9 inh: inhibitors of human MLL-AF4/AF9 interaction. P42568. AlphaScreen, biotin-AF4 peptide binding to FLAG-AF9. inhibition, % at 10 µM. actives 0.47% (n = 350,000);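 active means every replicate reaching a set inhibition limit, whatever the replicate mean, cut at about 25% in these data; inconclusive means mean inhibition reaches that limit but some replicates miss it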;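 further: 0% = plate neutral control median and 100% = total signal loss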
# Target sequence (P42568 whole entry, looked up): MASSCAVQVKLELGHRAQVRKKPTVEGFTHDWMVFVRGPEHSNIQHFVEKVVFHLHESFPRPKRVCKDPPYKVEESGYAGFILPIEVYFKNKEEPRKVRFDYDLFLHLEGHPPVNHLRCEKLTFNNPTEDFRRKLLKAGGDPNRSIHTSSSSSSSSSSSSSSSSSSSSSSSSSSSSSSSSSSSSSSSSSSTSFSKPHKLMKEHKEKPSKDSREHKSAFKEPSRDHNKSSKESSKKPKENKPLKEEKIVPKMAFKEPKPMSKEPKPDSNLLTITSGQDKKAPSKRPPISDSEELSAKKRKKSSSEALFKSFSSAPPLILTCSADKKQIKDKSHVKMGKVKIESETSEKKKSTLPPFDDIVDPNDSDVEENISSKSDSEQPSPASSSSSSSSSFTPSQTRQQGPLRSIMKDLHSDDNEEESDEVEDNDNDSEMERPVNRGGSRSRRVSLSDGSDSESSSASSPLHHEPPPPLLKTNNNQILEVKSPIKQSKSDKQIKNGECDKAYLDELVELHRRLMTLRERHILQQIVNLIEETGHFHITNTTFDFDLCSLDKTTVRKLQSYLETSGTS
# DENV2 CPE rescue: protects cells from dengue virus 2 cytopathic effect | DENV2-infected cells, cytopathic effect rescue, plate reader | CPE inhibition, % at 9.99 µM | actives 1.7% (n = 350,000) | AID 651640; in the data active means CPE inhibition above about 20%, passing the limit was not always enough; inconclusive means no clear call, values can overlap the other calls; tested in BHK-21 cells;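 further: 0% = median of neutral control wells and 100% = median of positive control wells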
# rRNA inh HTS: inhibits bacterial ribosomal RNA function over humanized ribosomes; E. coli WT GFP vs humanized-ribosome RFP mutants, fluorescence, 24 h; stronger effect = lower value; DMSO median 0, no signal -100; GFP signal change (wild-type ribosome), % (no concentration beside the values); actives 1.6% (n = 350,000); AID 720706;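 active means significant combined selectivity score with lowered wild-type GFP, culture density cut under 30%, mutant RFP and density less affected; inactive means any of these conditions unmet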
# S100A4 MyoIIA: S100A4-myosin IIA interaction inhibition | actives 0.14% (n = 360,000) | P26447 | inhibition, % at 10.7 µM | S100A4/TAMRA-MyoIIA peptide fluorescence polarization;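 active means mean inhibition of at least 70% across replicates, with every replicate also reaching that level; inconclusive means mean inhibition reaches 70% but some replicates fall short; inactive means mean inhibition below 70%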
# Target sequence (P26447 whole entry, looked up): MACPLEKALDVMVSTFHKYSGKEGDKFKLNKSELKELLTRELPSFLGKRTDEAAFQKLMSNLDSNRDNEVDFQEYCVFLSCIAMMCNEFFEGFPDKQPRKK
#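 Test system: S100A4 monomer protein; Medium: HEPES pH 7.2 with CaCl2, KCl, NaCl, DTT, Triton; Probe or stimulus: TAMRA-labelled myosin IIA heavy-chain peptide probe, 5 nM; Doses: one dose per compound; Times: polarization read 5 min after assay mix addition, stable 5–60 min; Benchmarks: neutral control DMSO, positive control TFP.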
# Active calls of the source: *; ? = inconclusive; / = not tested or not shown; ! = a repeat was not active.
SMILES,PfHsp90 set2,Cneo AK release,MLL AF4-AF9 inh,DENV2 CPE rescue,rRNA inh HTS,S100A4 MyoIIA
COc1cc(Cl)ccc1OCc1cc(C(=O)N2CCCCCCC2)no1,-3.9,0.6,-1.0,1.1,8.3,5.5
C=CCOc1ccccc1CN1CCC(Cc2ccccc2)CC1,11.6,1.8,5.3,23.6*,-10.2,-1.9
C[C@H]1C=C(C(=O)NCc2nc3ccccc3[nH]2)O[C@@H](OCc2ccc(CO)cc2)C1,/,1.3,-2.1,?,-1.6,-8.5
Cc1cc(C)n(-c2ccc(NC(=O)C3CCCCN3C(=O)c3ccoc3)cc2)n1 (configuration not stated),-17.2,-2.7,-0.9,35.6*,1.5,-4.0
Nc1cccn2c(-c3ccc(Cl)c(Cl)c3)cnc12,4.0,/,8.1,-3.5,-26.1*,2.0
O=C(C[C@@H]1CC[C@H]2[C@@H](COC[C@H](O)CN2Cc2cc(F)cc(F)c2)O1)NCc1cccc(F)c1,/,9.6,-1.5,14.1,-4.4,0.9
COc1cc(C)ccc1OCc1cc(C(=O)N2CCCCCC2)no1,3.0,1.5,-7.0,5.4,-26.1*,-2.6
CCC(=O)N1[C@H](C#N)[C@@H](c2ccccc2-c2cccc(C)c2)[C@@H]1CO,/,/,-3.8,-10.0,0.6,-28.7
Cc1cccc(S(=O)(=O)N[C@H]2CC[C@H](CCn3cc(-c4ccccn4)nn3)O[C@H]2CO)c1,/,-2.0,0.6,-0.9,-3.5,-7.1
C[C@@H](NC(=O)C[C@@H]1CC[C@@H]2[C@H](COC[C@H](O)CN2Cc2cc(F)ccc2F)O1)c1ccccc1,/,112.3*,-0.6,/,-11.8,-5.7
C[C@@H]1CN([C@H](C)CO)C(=O)c2cc(NC(=O)Nc3ccc(F)cc3)ccc2O[C@@H](C)CCCCO[C@H]1CN(C)S(=O)(=O)c1cccs1,/,0.0,1.7,47.0*!,16.1,-4.8
COc1ccc(S(=O)(=O)Nc2ccc3c(c2)C(=O)N([C@@H](C)CO)C[C@@H](C)[C@@H](CN(C)S(=O)(=O)c2cn(C)cn2)OCCCC[C@H](C)O3)cc1,/,50.8,-4.9,15.6,-0.9,2.9
O=C(NCc1cccnc1)C(=O)NCC(c1ccco1)N1CCN(c2ccccc2)CC1 (configuration not stated),1.2,2.9,0.8,21.0*,2.1,-2.2
COc1ccc(NC(=O)Nc2ccc3c(c2)C(=O)N([C@H](C)CO)C[C@@H](C)[C@H](CN(C)Cc2ccc4c(c2)OCO4)OCCCC[C@@H](C)O3)cc1,/,7.4,26.7*,23.6*,6.6,6.8
COc1ccc(NC(=O)C(C)SCc2ccccc2)cc1OC (configuration not stated),-15.5,-3.6,3.1,4.9,-0.6,-0.4
C[C@@H]1CN([C@H](C)CO)C(=O)c2cc(NC(=O)NC3CCCCC3)ccc2O[C@@H]1CN(C)Cc1ccccc1,/,-5.6,?,-5.7,0.0,4.4
CCCN1C[C@H](C)[C@@H](OC)CN(C)C(=O)c2cc(NC(=O)Nc3ccccc3F)ccc2OC[C@H]1C,/,-2.0,1.7,28.8*,1.3,7.2
O=C(C[C@H]1C=C[C@@H](NC(=O)CCN2CCCCC2)[C@H](CO)O1)Nc1ccccc1,/,/,-3.0,15.4,0.9,5.0
Cc1ccccc1-n1c(-c2ccc3ccccc3n2)n[nH]c1=S,2.5,1.8,/,15.7,-32.6*,-0.1
CCc1ccc(C(=O)CN2C(=O)NC3(CCOc4ccccc43)C2=O)s1 (configuration not stated),8.7,-1.1,0.6,1.5,/,-0.9
COc1ccc(NC(=O)Nc2ccc3c(c2)C(=O)N([C@@H](C)CO)C[C@H](C)[C@H](CN(C)Cc2ccc(C(=O)O)cc2)OCCCC[C@@H](C)O3)cc1,/,54.8,1.0,59.4*,0.8,11.7
C/C(=N\NC(=O)c1ccc(Cn2cc(Br)cn2)o1)c1cccc(NC(=O)C(C)C)c1,2.5,-0.7,/,/,/,/
COc1ccc2c3c(n(C)c2c1)[C@@H](CO)NCC31CN(Cc2ccccc2Cl)C1,/,/,38.5*,13.5,-1.4,2.4
C[C@H](O)[C@@H]1CN2CCc3c([nH]c4ccc(-c5ccc6c(c5)OCO6)cc34)[C@@H]2C[C@@H]1N(C)C(=O)NC1CCCCC1,/,/,8.8,2.8,-52.3*,-4.1
COC(=O)C[C@H]1CC[C@@H]2[C@H](COc3ccc(NC(=O)c4ccc(F)cc4)cc3C(=O)N2C)O1,/,53.5,-2.2,3.2,0.4,1.8
SMILES,PfHsp90 set2,Cneo AK release,MLL AF4-AF9 inh,DENV2 CPE rescue,rRNA inh HTS,S100A4 MyoIIA
Cc1noc(C)c1S(=O)(=O)N(C)C[C@H]1Oc2ccc(NS(=O)(=O)c3cn(C)cn3)cc2CC(=O)N([C@@H](C)CO)C[C@H]1C,/,-0.8,-1.3,-4.4,3.1,7.6
Cn1c(SCC(=O)N2CCCC2)nc2c(c1=O)SCC2,/,-0.5,-1.4,58.7*,-1.1,-1.0
Cc1cc2cc(CNC(=O)Nc3cccc(Cl)c3)ccc2n1C,0.7,-1.1,0.3,2.7,-5.8,78.0*
O=C1C(Cc2ccccc2)Nc2ncnc(N3CCN(c4ccccc4)CC3)c2N1Cc1ccccc1 (configuration not stated),5.1,1.8,5.0,3.5,11.4,-9.0
CCCCCCCCCCOC(=O)Cn1c(COc2ccc(OC)cc2)[n+](C)c2ccccc21,108.0*!,7.9,/,/,/,/
Cc1ccc(-c2cc3onc(-c4ccccc4)c3c(=O)n2C)cc1,-2.4,-3.6,-2.5,-8.3,0.1,-1.4
O=C(Nc1ccc2c(c1)OCCO2)c1cccnc1Oc1ccccc1,15.5,1.1,-3.1,10.1,-14.2,-3.2
CCCn1nc(C(=O)Nc2ccc3c(c2)OCO3)c2ccccc2c1=O,16.5,1.9,8.8,-9.7,-0.5,0.2
CN(C)CC(=O)N[C@H]1CC[C@@H](CCn2cc(CN(C)C)nn2)O[C@H]1CO,/,-1.5,-10.9,-11.0,7.2,5.5
O=C(Oc1ccc(/C=N/O)cc1)c1ccccc1Cl,3.2,/,4.1,2.5,-29.0*,8.6
O=C1C(NS(=O)(=O)c2cccs2)=C(N2CCN(Cc3ccccc3)CC2)C(=O)c2ccccc21,13.7,/,53.8*,2.7,-9.9,-10.2
COc1ccc(NC(=O)N(C)C[C@@H]2OCCCC[C@H](C)Oc3ccc(NS(=O)(=O)c4ccc(Cl)cc4)cc3C(=O)N([C@H](C)CO)C[C@@H]2C)cc1,/,7.0,1.4,-0.2,-0.9,0.2
CNC(=O)C[C@@H]1CC[C@H]2[C@H](COc3ccc(NC(=O)c4ccc(C(F)(F)F)cc4)cc3C(=O)N2C)O1,/,-3.1,/,0.1,-1.1,/
COc1ccc(S(=O)(=O)Nc2ccc3c(c2)CC(=O)N([C@@H](C)CO)C[C@@H](C)[C@H](CN(C)C(=O)NC(C)C)O3)cc1,/,0.2,-3.7,35.4*,4.6,1.5
COC(=O)C[C@@H]1CC[C@H]2[C@@H](COc3ccc(NC(=O)c4cscn4)cc3C(=O)N2C)O1,/,-5.7,-3.2,?,0.0,2.0
